From ChEMBL document CHEMBL1123751, “Synthesis and biological activity of unsaturated carboacyclic purine nucleoside analogues” (J Med Chem, 1987)
Converted amounts (≈) assume the structure as drawn.

What was measured:
Human alphaherpesvirus 2 [1] = assay: Virus rating is measurement of degree of inhibition of virus-induced cytopathogenic effects and the degree of cytotoxicity produced by the test compound for Herpes simplex virus (HSV) -2; type: functional
Method in brief: (§1)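 Virus rating as defined by Southern Research Institute: a selective antiviral score that combines the degree of inhibition of virus-induced cytopathogenic effect with the degree of cytotoxicity from the test compound, determined by a modification of a published method.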

Vero [2] = assay: Minimum inhibitory concentration of cytopathogenic-induced effect was determined against Herpes simplex virus (HSV) -2 in vero cell monolayer culture; type: functional; conditions: Chlorocebus sabaeus
Vero [3] = assay: Inhibition effect was determined against Herpes simplex virus (HSV) -1 in vero cell monolayer culture; type: functional, Chlorocebus sabaeus
Vero [4] = assay: Inhibition of cytopathogenic effect was determined against Herpes simplex virus (HSV) -2 in vero cell monolayer culture; type: functional; conditions: Chlorocebus sabaeus
Human alphaherpesvirus 2 [5] = assay: Evaluated virus rating for Herpes simplex virus (HSV) -2; type: functional; method in brief: as §1
[6] = Virus rating is measurement of degree of inhibition of virus-induced cytopathogenic effects and the degree of cytotoxicity produced by the test compound for influenza type A2; type: functional

SMILES | Virus rating (Human alphaherpesvirus 2 [1]) | MIC50 (Vero [2]) [µg/mL] | ID90 (Vero [3]) [µM] | MIC50 (Vero [4]) [µg/mL] | Virus rating (Human alphaherpesvirus 2 [5]) | Virus rating [6]
Nc1nc(O)c2ncn(CC=C(CO)CO)c2n1 | 1.5 | 65.6 (≈ 261 µM) | 25 | – | – | –
Nc1ncnc2c1ncn2CC=C(CO)CO | – | – | – | 939 (≈ 3990 µM) | 0.6 | 0.3
Nc1nc2c(ncn2COCCO)c(=O)[nH]1 [ACYCLOVIR] | 5.1 | – | – | 4.3 (≈ 19.1 µM) | – | –
NC(=O)c1ncn([C@@H]2O[C@H](CO)[C@@H](O)[C@H]2O)n1 [RIBAVIRIN] | – | – | – | – | – | 2.8
Nc1ncnc2c1ncn2[C@@H]1O[C@H](CO)[C@@H](O)[C@@H]1O [VIDARABINE] | 1.2 | – | – | 26.8 (≈ 100 µM) | – | –
